Calls of active or inactive are those of the source. The rule behind the calls is not given here.
Columns and labels:
[1] = biological target: T1, Mitogen-activated protein kinase 3 (Homo sapiens, UniProt P27361); assay: Inhibition of ERK1 phosphorylation in EGF-stimulated serum-starved human HUVEC cells by immunoblotting analysis; format: cell-based
[2] = tested on: SK-OV-3; assay: Antitumor activity against human SK-OV-3 cells xenografted in gamma-irradiation induced RH-rnu/rnu athymic rat assessed as tumor growth inhibition at 0.2 mg/kg, po administered once daily for 2 weeks and measured on day 14 relative to control; format: functional; details: SK-OV-3, light or radiation study, 336 h, read-out: TGI
[3] = tested on: OVCAR-3; assay: Antitumor activity against human OVCAR-3 cells xenografted in gamma-irradiation induced RH-rnu/rnu athymic rat assessed as tumor growth inhibition at 0.2 mg/kg, po administered once daily for 2 weeks and measured on day 14 relative to control; format: functional; details: OVCAR-3, light or radiation study, 336 h, read-out: TGI
Procedure, shortened: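 Rats were γ-irradiated with 7 Gy whole body, and 24 h later received s.c. tumor cells. Fragments (20-30 mg) from ~1,500 mm3 tumors were then implanted s.c. into irradiated athymic rats. Oral dosing at 0.2 or 1 mg/kg or vehicle ran once daily for 2 weeks from day 0. Tumors were measured with calipers twice weekly (length×width²×0.5). TGI% was taken versus vehicle on day 14 (BxPC-3: day 13), with an unpaired t test on RTV.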

[4] = tested on: Calu-6; assay: Antitumor activity against human Calu-6 cells xenografted in RH-rnu/rnu athymic rat assessed as decreased microvessel density at 0.2 mg/kg, po administered for 14 days by immunofluorescence staining analysis relative to control; format: functional; set-up: scale not given: the % may be the effect or the level left; details: time 14 day
[5] = tested on: Calu-6; assay: Antitumor activity against human Calu-6 cells xenografted in RH-rnu/rnu athymic rat assessed as increased ratio of enlarged vessels with >100 uM diameter in tumor at 0.2 mg/kg, po administered for 14 days by H33342 dye based fluorescence microscopic analysis relative to control; format: functional; details: time 14 day
Procedure, shortened: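 Calu-6 tumor-bearing athymic rats, three per group, received oral drug at 0.2 or 1 mg/kg or vehicle on days 0-13. They were killed 1 min after i.v. H33342 at 20 mg/kg on day 13. 10 µm cryosections were cut from five tumor levels at least 200 µm apart and examined under UV epifluorescence. The major axis of fluorescent halos around vessels was measured by image analysis, with a Mann-Whitney test.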

[6] = biological target: T1, Mitogen-activated protein kinase 3; assay: Inhibition of ERK1 phosphorylation in bFGF-stimulated serum-starved human HUVEC cells by immunoblotting analysis; format: cell-based
[7] = tested on: MDA-MB-231; assay: Antitumor activity against human MDA-MB-231 cells xenografted in gamma-irradiation induced RH-rnu/rnu athymic rat assessed as relative tumor volume at 1 mg/kg, po administered once daily for 2 weeks and measured on day 7; format: functional
Procedure, shortened: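 Tumor fragments were grown in γ-irradiated (7 Gy) athymic rats, followed by once-daily oral dosing at 1 mg/kg for 2 weeks. Tumor volume was measured with calipers as length×width²×0.5. Relative tumor volume was calculated as volume on day x divided by volume on day 0.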

[8] = tested on: SK-HEP1; assay: Antitumor activity against human SK-HEP1 cells xenografted in gamma-irradiation induced RH-rnu/rnu athymic rat assessed as tumor growth inhibition at 0.2 mg/kg, po administered once daily for 2 weeks and measured on day 14 relative to control; format: functional; details: SK-HEP1, light or radiation study, 336 h, read-out: TGI
[9] = biological target: Receptor tyrosine-protein kinase erbB-4 (Homo sapiens, UniProt Q15303); assay: Inhibition of ErbB4 (unknown origin) in presence of ATP
Receptor tyrosine-protein kinase erbB-4, sequence (Q15303 whole entry): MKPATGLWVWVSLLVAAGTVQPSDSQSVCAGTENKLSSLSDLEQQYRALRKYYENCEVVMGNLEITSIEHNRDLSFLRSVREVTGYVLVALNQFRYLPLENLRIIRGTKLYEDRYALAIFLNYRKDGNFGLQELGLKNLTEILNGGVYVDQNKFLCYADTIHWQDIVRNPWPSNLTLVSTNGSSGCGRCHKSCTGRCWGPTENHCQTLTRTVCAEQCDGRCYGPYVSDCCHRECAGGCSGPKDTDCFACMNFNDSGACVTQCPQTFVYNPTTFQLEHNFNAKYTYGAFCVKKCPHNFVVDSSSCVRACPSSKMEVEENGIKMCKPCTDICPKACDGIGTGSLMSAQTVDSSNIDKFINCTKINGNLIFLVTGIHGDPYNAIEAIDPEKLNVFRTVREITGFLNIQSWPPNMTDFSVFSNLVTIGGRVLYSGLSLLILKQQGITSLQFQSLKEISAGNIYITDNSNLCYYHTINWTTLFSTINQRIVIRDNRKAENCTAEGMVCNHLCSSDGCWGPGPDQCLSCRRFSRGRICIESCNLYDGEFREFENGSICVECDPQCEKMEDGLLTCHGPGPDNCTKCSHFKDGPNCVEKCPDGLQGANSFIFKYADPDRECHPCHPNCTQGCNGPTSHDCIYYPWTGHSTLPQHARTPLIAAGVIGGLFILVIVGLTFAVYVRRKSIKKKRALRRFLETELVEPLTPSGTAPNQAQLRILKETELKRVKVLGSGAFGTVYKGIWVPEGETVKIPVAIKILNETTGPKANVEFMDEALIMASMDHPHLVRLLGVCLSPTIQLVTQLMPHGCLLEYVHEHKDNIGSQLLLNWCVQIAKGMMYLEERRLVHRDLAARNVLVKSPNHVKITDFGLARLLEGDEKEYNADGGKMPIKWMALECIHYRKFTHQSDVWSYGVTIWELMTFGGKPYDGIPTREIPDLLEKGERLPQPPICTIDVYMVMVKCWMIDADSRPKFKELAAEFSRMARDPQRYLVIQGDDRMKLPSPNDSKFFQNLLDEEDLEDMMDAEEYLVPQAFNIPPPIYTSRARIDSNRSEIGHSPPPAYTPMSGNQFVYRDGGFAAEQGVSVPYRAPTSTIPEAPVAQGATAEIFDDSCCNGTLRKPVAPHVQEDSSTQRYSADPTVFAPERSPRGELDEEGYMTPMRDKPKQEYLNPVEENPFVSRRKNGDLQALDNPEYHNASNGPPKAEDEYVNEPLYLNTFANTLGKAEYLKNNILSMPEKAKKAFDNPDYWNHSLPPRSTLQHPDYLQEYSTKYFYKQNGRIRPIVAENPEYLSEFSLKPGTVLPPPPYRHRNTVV

T1 sequence (P27361 whole entry): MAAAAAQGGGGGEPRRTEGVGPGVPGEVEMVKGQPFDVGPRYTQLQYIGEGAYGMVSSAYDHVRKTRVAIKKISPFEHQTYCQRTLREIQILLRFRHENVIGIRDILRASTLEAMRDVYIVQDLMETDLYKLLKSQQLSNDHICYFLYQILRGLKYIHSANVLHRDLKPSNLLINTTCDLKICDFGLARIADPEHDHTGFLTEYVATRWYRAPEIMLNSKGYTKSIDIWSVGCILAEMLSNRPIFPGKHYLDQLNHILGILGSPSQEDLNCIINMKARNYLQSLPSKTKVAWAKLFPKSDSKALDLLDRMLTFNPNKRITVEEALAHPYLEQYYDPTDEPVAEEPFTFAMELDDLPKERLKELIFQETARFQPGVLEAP

How did the inhibition [1] turn out when `COc1cc2nccc(Oc3ccc(NC(=O)Nc4cc(C)on4)c(Cl)c3)c2cc1OC` [TIVOZANIB] was run?
Its inhibition is “inactive”.

And the inhibition in vivo at 0.2 mg/kg [2]?
Its inhibition in vivo at 0.2 mg/kg is 93.4%.

What about the inhibition in vivo at 0.2 mg/kg [3] of the same compound?
The inhibition in vivo at 0.2 mg/kg was 25%.

And the Activity [4]?
Its Activity is 42.5%.

And the Activity [5]?
Its Activity is 24.3%.

And the inhibition [6]?
Its inhibition is “inactive”.

And the Activity [7]?
The Activity was 0.89.

And the inhibition in vivo at 0.2 mg/kg [8]?
The inhibition in vivo at 0.2 mg/kg was 59.4%.

And the IC50 [9]?
The IC50 was over 1 µM.

Source: ChEMBL document CHEMBL5661970 (Cancer Res, 2006)
